Published values pooled from the literature.
Each line is one published result; the experiments were not run side by side.
Target: Cyclin-dependent kinase 15 (CDK15, Homo sapiens, UniProt Q96Q40)

Compound | assay | setting | remaining binding [%]
c1cnn2ncc(-c3ccnc(N4CCC45COC5)n3)c2c1 | binding | 1 µM | 85
CCN1CCN(Cc2ccc(C(=O)Nc3ccc(C)c(Oc4ccc5c(c4)CC(=O)N5)c3)cc2C(F)(F)F)CC1 | binding, competition with immobilised ligand | 1 µM | 100
COc1ncc2cc3ccccc3nc2c1C#N | cell-free assay, competition with immobilised ligand | 5 µM | 99
CN(c1nccc(-c2cnn3ncccc23)n1)C1CC1 | binding | 1 µM | 100
C[C@@H]1CN(c2cc(-c3nn(C)c4ccc(OC5(C)CC5)cc34)ncn2)C[C@H](C)O1 | cell-free assay, competition with immobilised ligand | 1 µM | 84
O=C(NCCCN1CCOCC1)c1ccc(Nc2ncc(Cl)c(-c3ccc(Cl)s3)n2)cc1 | binding, competition with immobilised ligand | 1 µM | 89
Nc1ncc2c(n1)-c1c([nH]c3ccc(C#CC4CC4)cc13)CCCC2 | binding, competition with immobilised ligand | 1 µM | 96
CCS(=O)(=O)c1cc2cc(C[C@@](O)(CC(C)(C)c3ccc(F)cc3C(N)=O)C(F)(F)F)[nH]c2cn1 | cell-free assay, competition with immobilised ligand | 1 µM | 59
CC1CCCN1c1nccc(-c2cnn3ncccc23)n1 (stereo not shown) | binding | 1 µM | 100
O=C(NCC1CCOCC1)c1n[nH]cc1NC(=O)c1c(F)cccc1F | binding, competition with immobilised ligand | 1 µM | 82
O=C(c1ccc(Nc2nccc(-c3cc4ccccc4s3)n2)cc1)N1CCC(N2CCCC2)CC1 | binding, competition with immobilised ligand | 1 µM | 100
CN(C)CC#Cc1ccc(OCCCc2sc(N3CCc4cccc(C(=O)Nc5nc6ccccc6s5)c4C3)nc2C(=O)O)c(F)c1 | cell-free assay, competition with immobilised ligand | 1 µM | 100
O=C(c1ccc(Nc2ncc(Cl)c(-c3cc4ccccc4s3)n2)cc1)N1CCC(N2CCCC2)CC1 | binding, competition with immobilised ligand | 1 µM | 70
COc1cnc(Nc2cccc(S(N)(=O)=O)c2)nc1N1CCN(c2ccccc2)CC1 | binding, competition with immobilised ligand | 1 µM | 93
Cc1nc(Cc2cccc(C(F)(F)F)c2)sc1-c1ccc(C(N)=O)nc1 | cell-free assay, competition with immobilised ligand | 1 µM | 86
F[C@@H]1CCN(c2nccc(-c3cnn4ncccc34)n2)C1 | binding | 1 µM | 100
CCc1ccccc1C(=O)Nc1n[nH]c2c(C)c(F)c(C3C(C#N)=C(C)N(C)C(C)=C3C#N)cc12 | cell-free assay, competition with immobilised ligand | 1 µM | 95
c1cncc(-c2cccc(Nc3nccc(NC4CCCCC4)n3)c2)c1 | binding, competition with immobilised ligand | 10 µM | 76
CCOC(=O)c1cc2cc(-c3cc(C(=O)NCc4ccc(C(=O)O)cc4)nn3C)ccc2[nH]1 | cell-free assay, competition with immobilised ligand | 0.1 µM | 93
N[C@H]1CCN(c2nccc(-c3cnn4ncccc34)n2)C1 | binding | 1 µM | 100
O=C(NCCCC1CCCCC1)c1ccc(CNC(=O)c2cnn(-c3ccccc3)c2C(F)(F)F)cc1 | cell-free assay, competition with immobilised ligand | 0.1 µM | 77
C[C@H]1CCN(c2nccc(-c3cnn4ncccc34)n2)C1 | binding | 1 µM | 56
